Bioassay records (PubChem BioAssay)
Sampled rows, rich in hits. Any-hit rate of the full collection: about 2.3%.
PME-1 primary: PME-1 inhibitors via competitive probe labeling, primary screen, biochemical, fluorescence polarization, FP-Rh probe, HTS | inhibition, % at 5.9 µM | recombinant PME-1 | Protein phosphatase methylesterase 1 (Homo sapiens), Q9Y570 | 320,000 tested, 0.53% active | AID 2130, 2009;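 active = inhibition above the campaign mean of all compounds plus 3 SD, cut at about 26% in these data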;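 note: competitive labeling of PME-1 active site by serine hydrolase directed probe; 0% = PME-1 with DMSO and 100% = wells lacking PME-1 enzyme; inhibitors block probe labeling so polarization falls and inhibition rises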
RBBP9 inhibitor: human RBBP9 inhibitors, primary screen, biochemical, fluorescence polarization, FP-Rh probe, HTS. Serine hydrolase RBBP9 (Homo sapiens), O75884. recombinant RBBP9. inhibition, % at 7.94 µM. 220,000 tested, 0.2% active;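 active = inhibition above the campaign mean of all tested compounds plus 3 SD, cut at about 14% in these data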;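 note: plate controls were DMSO wells with RBBP9 for no effect and wells lacking RBBP9 protein for full effect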
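Measured by – fluorescence polarization · Test system – RBBP9 protein · Input – 2.5 µM RBBP9 dispensing solution, before mixing · Measure – percent inhibition from mP, scaled between DMSO and no-protein wells · Benchmarks – DMSO-treated enzyme wells and wells lacking RBBP9 · Times – preincubation 30 min plus labeling 45 min at 25 °C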
GSTO1 inh: inhibitors of recombinant GSTO1, primary screen, counter-screen for RBBP9 inhibitor project, biochemical, fluorescence polarization. Glutathione S-transferase omega-1 (Homo sapiens), P78417. activity-based probe fluorescence polarization. inhibition, % at 5.96 µM. 300,000 tested, 1.1% active. AID 1974, 2009;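 active = inhibition above the campaign mean inhibition plus 3 SD, cut at about 35% in these data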;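 note: 0% = GSTO1-1 with DMSO and 100% = wells lacking GSTO1-1 enzyme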
PRMT1 inh: PRMT1 methyltransferase inhibitors, primary screen, biochemical, fluorescence polarization | Protein arginine N-methyltransferase 1 (Homo sapiens), Q99873 | recombinant PRMT1, activity-based probe fluorescence polarization | inhibition, % at 2.79 µM | 370,000 tested, 1.3% active;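 active = inhibition above about 21% made by adding two undisclosed values, limit read from the data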
Fam108B inh: mouse Fam108B serine hydrolase inhibitors, primary screen, counter-screen for RBBP9 inhibitor project, biochemical, fluorescence polarization; inhibition, % at 9.51 µM; AID 1947, 2009; 300,000 tested, 0.33% active; recombinant Fam108B, FP-Rh probe fluorescence polarization;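 active = inhibition above the screen mean inhibition plus 3 SD, computed separately per campaign, cut at about 18% in these data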;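 note: inhibitors lower polarization as less probe binds the enzyme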
PAD4 inh: human PAD4 inhibitors, primary screen, biochemical, fluorescence polarization, 1536-well format; recombinant PAD4, RCA probe fluorescence polarization; AID 485272, 2010; inhibition, % at 6.36 µM; 330,000 tested, 0.41% active; Protein-arginine deiminase type-4 (Homo sapiens), Q9UM07;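 active = percent inhibition above a cutoff equal to the mean of all tested compounds plus 3 SD, cut at about 15% in these data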;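 note: 0% = PAD4 with RCA probe and DMSO and 100% = probe without PAD4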
Fam108b inh conf: mouse Fam108b serine hydrolase inhibitors, confirmation, counter-screen for RBBP9 inhibitor project, biochemical, fluorescence polarization, triplicate; shares compounds with Fam108B inh; recombinant Fam108b, FP-Rh probe fluorescence polarization; inhibition, % at 9.51 µM; 930 tested, 44% active;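 active = inhibition above a limit from the primary screen, the mean over all compounds plus 3 SD, cut at about 19% in these data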;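 note: 0% = median of active Fam108b wells and 100% = catalytically dead S170A mutant; inhibitors free the probe so polarization falls as inhibition rises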
Fam108b inh: inhibition of mouse Fam108b by HTS hits, late-stage follow-up, biochemical, gel-based ABPP, soluble recombinant form | shares compounds with Fam108B inh | fluorophosphonate probe | inhibition, % at 20 µM | 260 tested, 44% active | AID 588649, 2011; in the data active = inhibition above about 40%
GSTO1 confirm: GSTO1 inhibitor hit confirmation, counter-screen for RBBP9 inhibitor project, biochemical, fluorescence polarization, triplicate; inhibition, % at 5.96 µM; recombinant GSTO1, probe fluorescence polarization; 2,400 tested, 54% active; shares compounds with GSTO1 inh;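 active = inhibition above the primary screen's cutoff, its mean inhibition plus 3 SD, cut at about 35% in these data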;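 note: loss of polarization as inhibitors block binding of rhodamine sulfonate ester activity probe; 0% = GSTO1 with DMSO and 100% = wells lacking GSTO1 enzyme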
PRMT1 confirm: PRMT1 methyltransferase inhibitors, confirmation, biochemical, fluorescence polarization, triplicate; 3,300 tested, 42% active; inhibition, % at 2.79 µM; recombinant His-PRMT1, activity-based probe fluorescence polarization; AID 687036, 2013; shares compounds with PRMT1 inh;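 active = mean inhibition across replicates above the hit cutoff derived for the earlier primary screen, cut at about 22% in these data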
Active calls of the source: *; x = not tested or not shown.

SMILES | PME-1 primary | RBBP9 inhibitor | GSTO1 inh | PRMT1 inh | Fam108B inh | PAD4 inh | Fam108b inh conf | PRMT1 confirm | others
O=C(O)c1cc(O)c2c(c1)[C@@H]([C@H]1c3cc(C(=O)O)cc(O)c3C(=O)c3c(O[C@@H]4O[C@H](CO)[C@@H](O)[C@H](O)[C@H]4O)cccc31)c1cccc(OC3O[C@H](CO)[C@@H](O)[C@H](O)[C@H]3O)c1C2=O (some centres undefined) | 74* | x | 84* | 32* | 99* | -47 | 116* | 13 | GSTO1 confirm=80*
C=C1c2cccc(O)c2C(O)=C2C(=O)[C@]3(O)C(O)=C(C(N)=O)C(=O)[C@@H](N(C)C)[C@@H]3[C@@H](O)[C@H]12 | 0 | 37* | 63* | 52* | 26* | -10 | -5 | 26* | GSTO1 confirm=70*
Cc1c(Br)c(=O)oc2c(Br)c(O)c(O)cc12 | 14 | 1 | -4 | 29* | 25* | 5 | 21* | 35*
Cn1c(=O)c(Nc2ccc(O)cc2)c2c3c(cccc31)C(=O)c1ccccc1-2 | 36* | 7 | 24 | 105* | 23* | 14 | 22* | 32*
C/C(=N/NC(=O)CSc1nc2ccccc2s1)c1ccncc1 | 1 | -3 | 7 | -1 | 0 | 4 | x | x
CCOC(=O)c1c(C)[nH]c(C)c1C(=O)COC(=O)c1cccc(S(=O)(=O)NC)c1 | -3 | -1 | 40* | 0 | -2 | -4 | x | x | GSTO1 confirm=22
COC(=O)c1ccccc1NC(=S)NC(=O)c1ccc2ccccc2c1 | -11 | -6 | 8 | 2 | -7 | 6 | x | x
CCC(C)NC(=O)NC1C(NC(=O)NC(C)CC)N(C)C(=O)N1C (centres undefined) | -2 | 2 | 5 | 0 | -1 | 1 | x | x
N#C/C(=C/c1ccc(O)c(O)c1)c1nc2ccccc2[nH]1 | 29* | x | -23 | 42* | 27* | -10 | 29* | 37*
COc1ccc(NS(=O)(=O)c2ccc3c(c2)[C@H]2C=CC[C@H]2[C@@H](c2ccc(C(=O)O)cc2)N3)cc1 | -37 | x | 15 | 38* | 35* | -12 | 33* | 21* | Fam108b inh=0
O=C(/C=C/c1ccccc1)c1ccc2c(c1)OCCCCO2 | 0 | -7 | -8 | 3 | -2 | 0 | x | x
N#CC1=C(N)N(c2ccc(Cl)c(Cl)c2)C(=O)C1 | 5 | -7 | 4 | 3 | 6 | -4 | x | x
CC(C)C(=O)c1cc2c(cc1NC(=O)c1cccs1)OCCO2 | -6 | -5 | 9 | 2 | 0 | -1 | x | x
Cc1c([N+](=O)[O-])c(C(=O)N2CCCC2)nn1C | 1 | -7 | 2 | -2 | 0 | 1 | x | x
CCC(=O)OCCNc1cc(SCCC(=O)OC)c2nonc2c1[N+](=O)[O-] | 2 | -4 | 7 | 11 | 2 | -12 | x | x
